The series can be described thus: Toxicity liver stage against HepG2, at 10uM. It is filed as cell-based. Also noted: test concentration 10 uM, cell line HepG2-A16-CD81EGFP. Conditions: human, HepG2-A16-CD81EGFP cells; read-out: INHIBITION
The method, boiled down: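 Uninfected HepG2-A16-CD81EGFP cells, 3 × 10^3 per well, 1536-well, plated on prespotted compound at 10 μM final, parasite-free screening media added to match infected plates; puromycin 10 μM positive, DMSO 0.5% negative; run in parallel with 48 h PbLuc assay at 37 °C, 5% CO2; viability by CellTiter-Glo luminescence, normalized to controls.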

As to `CC(NC(=O)c1cccs1)C(=O)NS(=O)(=O)Cc1ccc(C#N)cc1` (stereo not given), the cytotoxicity at 10 µM stood at 5.29%.

For `Cc1nc(C(=O)N2CCN(S(C)(=O)=O)[C@@H]3CS(=O)(=O)C[C@@H]32)cs1`, the cytotoxicity at 10 µM was -9.19%.

Turning to `COc1ccc(-n2ccc(CNCc3cccc(OC)c3)n2)cc1`, the cytotoxicity at 10 µM was found to be 3.12%. For the compound `CSCC(=O)Nc1ncc(I)cc1C`, the cytotoxicity at 10 µM was -4.7%.

Regarding `CSCC(=O)N1CCC2(CC1)c1ccccc1CC2O` (stereo not given), the cytotoxicity at 10 µM is -19.8%.

`Cc1cnc(C(=O)N2CCN(Cc3csc(C)n3)CC2)cn1`: the cytotoxicity at 10 µM was -132%.

In the case of `Cc1ccoc1C(=O)N1CC[C@H]2O[C@@H](C)C[C@H]2C1`, the cytotoxicity at 10 µM is -4.93%. With `O=C(c1cc[nH]n1)N1CCCC1c1cncc(CN2CCOCC2)n1` (stereo not given), the cytotoxicity at 10 µM came out at 9.31%. With `O=C(NCCNc1ncccn1)C1CCN(C(=O)c2ccoc2)CC1` the figure was -12.6%; with `CC(C)OCCCNC(=O)[C@@]12CNC[C@@H]1CN(S(C)(=O)=O)C2`, 6.99%; with `Cc1ccc(CN2CCn3c(CNS(C)(=O)=O)nnc3C2)s1`, -67.7%. With `O=C(CN1CCCCC1C1OCCO1)Nc1ccc(F)c(F)c1` (stereo not given), the cytotoxicity at 10 µM was -3.53%. For `CC(Nc1ccc(Oc2cccc(C#N)c2)cc1)C(=O)NC1CC1` (stereo not given), the cytotoxicity at 10 µM stood at 6.91%. Take `CN(C)C(=O)N1CC[C@@H](O)[C@@H]1Cc1cnn(C)c1`: the cytotoxicity at 10 µM amounted to 7.02%. The value for `O=C(NCCc1nc(-c2ccccn2)no1)c1ccc(C2CCCO2)s1` (stereo not given) was 5.65%; that for `Brc1cc2c(cc1CN1CCC(N3CCCCC3)CC1)OCCO2` was 50.1%. Regarding `COc1ccc2[nH]cc(C(=O)N3CC[C@H](CO)[C@@H](O)C3)c(=O)c2c1`, the cytotoxicity at 10 µM was 1.26%. Take `CN(C)C(C(=O)NCC1(C)COC1)c1cccc(F)c1` (stereo not given): the cytotoxicity at 10 µM is -6.41%. With `CCN(CC)S(=O)(=O)CCNc1ncnc2cc(F)c(F)cc12` the figure was 25.9%. The value for `CCN1CCC(CNC(=O)C2(c3ccc(F)cc3)CC2)C1` (stereo not given) was -23%; that for `CC(C)(O)c1cc(CC2(NCc3ccco3)COC2)no1` was -1.7%; that for `O=S(=O)(c1cc(F)cc(F)c1)N1CCC(Oc2ccc(Cl)cn2)CC1` was -4.63%. Take `O=C(CCn1ccc2ccc(Br)cc21)/N=c1\[nH]nc(C2CCCO2)s1` (stereo not given): the cytotoxicity at 10 µM is -9.46%. In the case of `CCS(=O)(=O)N(C)C(=O)c1cc(C)n(-c2cccc(OC)c2)c1C`, the cytotoxicity at 10 µM is -2.35%.

Take `CC(C)C(=O)N1CCOC[C@H](Oc2ccc(C(F)(F)F)cc2)C1`: the cytotoxicity at 10 µM came to 4.53%. Turning to `Cc1ccc(N2CC3(COCCN(Cc4cnn(C)c4)C3)OCC2=O)s1` (stereo not given), the cytotoxicity at 10 µM is -5.18%. Turning to `Cc1cccc(CN2CCC3(CCN(c4ccccn4)C3)C2=O)c1` (stereo not given), the cytotoxicity at 10 µM worked out at 9.3%. Take `COCCN1C[C@@H]2CN(Cc3ccc(F)cc3)C[C@@H]2C1=O`: the cytotoxicity at 10 µM was -0.744%.

`Cc1cnn(CCNCC(=O)NC2(C#N)CCCC2)c1`: the cytotoxicity at 10 µM was -13.2%. Take `COc1ccccc1NC(=O)NCC(O)(c1ccccc1)C1CC1` (stereo not given): the cytotoxicity at 10 µM was -19.5%. The value for `CNC(=O)C1Cn2ccnc2C2(CCN(C(=O)c3ccccn3)CC2)O1` (stereo not given) was -144%. The value for `CNC(=O)c1cn[nH]c1C1(C)CCCN(Cc2ccccc2OC)C1` (stereo not given) was 0.353%; that for `Cn1c(SCc2noc(-c3ccsc3)n2)nnc1C1CCS(=O)(=O)C1` (stereo not given) was 3.39%; that for `Cc1cc(NC(=O)NCC2CCOC2)no1` (stereo not given) was 4.43%. For `CCCc1ncc(CN(C)C2CCCN(CCc3ccccc3)C2)cn1` (stereo not given), the cytotoxicity at 10 µM turned out to be 0.301%. The value for `O=C(N[C@H]1CN[C@H]2CCCO[C@H]21)c1cscn1` was -13.7%.

As for `Cn1ncc2c1NC(=O)CC2c1ccccc1Br` (stereo not given), the cytotoxicity at 10 µM came to 49%. For the compound `CO[C@H]1CCN(Cc2cnn(C)c2)[C@@H]2CN(Cc3ccncc3)C[C@H]12`, the cytotoxicity at 10 µM was found to be 2.29%. For the compound `CCC(=O)NCC(=O)NCC(C)(C)c1cccc(Br)c1`, the cytotoxicity at 10 µM is -2.32%. With `CN(C)C(=O)CN1C[C@H]2CCN(c3ncccn3)CC[C@H]2S1(=O)=O`, the cytotoxicity at 10 µM was 0.466%.

As to `CN1C(=N)NC(=O)/C1=C/c1ccc(-c2ccc(Br)cc2)o1`, the cytotoxicity at 10 µM came to 5.39%. With `Cc1cc(CNC(=O)CC2CCN(C(C)C)CC2)n(C)n1`, the cytotoxicity at 10 µM is -1.77%. For `CCc1ccc(C(=O)NCc2cccc(S(=O)(=O)NC)c2)o1`, the cytotoxicity at 10 µM was -2.31%. With `O=C(CNCC1CCCN1c1cccnn1)NCCc1cccs1` (stereo not given), the cytotoxicity at 10 µM is -6.84%. Consider `CC(C)c1ccnc(N[C@H]2COC[C@@H]2N2CCCC2)n1`, for which the cytotoxicity at 10 µM was -4.48%. The value for `CN(Cc1ccccc1)C(=O)CN1CCCC(Cn2cncn2)C1` (stereo not given) was -11.8%; that for `CNS(=O)(=O)c1cnccc1N1CCN(C(C)C)CC1` was -2.02%; that for `CO[C@H]1CN(Cc2nc3ccccc3n2C)C[C@@]12CCCO2` was 4.32%.

With `COC(=O)C1CN(CC(=O)Nc2ccccc2Cl)c2ccccc21` (stereo not given), the cytotoxicity at 10 µM was 14.3%.

Turning to `Cc1nc2n(n1)CC(NCc1nc(-c3ccccn3)no1)CC2` (stereo not given), the cytotoxicity at 10 µM is -12.4%. With `CS(=O)(=O)NC1CCCN(C(=O)NCc2cc[nH]n2)C1` (stereo not given) the figure was 4.14%; with `N#Cc1c(Cl)nsc1NCC1(c2ccccc2)CCC1`, 26.7%; with `CC[C@H]1N(CC2CCOCC2)CCC[C@]12CCC(=O)N2`, 8.71%. Take `O=C(c1ccccc1F)N1CCC2(CC1)CC(Oc1ccccn1)CO2` (stereo not given): the cytotoxicity at 10 µM was -113%. In the case of `COc1nn(C)cc1C(=O)NCC(=O)NCc1ccccn1`, the cytotoxicity at 10 µM is -3.56%. The value for `CCN(C)C[C@@H]1CN(S(=O)(=O)c2ccc(OC)cc2)C[C@@H]1CO` was 14.8%; that for `COCCCn1c(CN2CCSCC2)cnc1S(=O)(=O)C1CCCC1` was -3.89%.

`COCCN1CCN(CC(=O)N(C)Cc2ccsc2)CC1`: the cytotoxicity at 10 µM was -153%. For `Cn1ccnc1N1CCN(C(=O)Cc2ccc(Cl)cc2)CC1`, the cytotoxicity at 10 µM came to 5.73%. For `COC[C@@]12CCO[C@@H]1CCN(C(=O)c1ccc(F)c(F)c1)C2`, the cytotoxicity at 10 µM was -2.59%.

With `Cc1ccc(C(=O)N2CC(C(N)=O)O[C@H](C)C2)c(F)c1` (stereo not given in full), the cytotoxicity at 10 µM was -5.43%.

In the case of `OC(COCc1ccc2c(c1)OCO2)CN1CC(n2cccn2)C1` (stereo not given), the cytotoxicity at 10 µM is -5.89%. For the compound `COc1cc(OC)c2nc(NCCN3CCNC3=O)cc(C)c2c1`, the cytotoxicity at 10 µM was -3.4%. In the case of `O=C(c1ccc(S(=O)(=O)NCc2ccon2)cc1)N1CCOCC1`, the cytotoxicity at 10 µM was 3.08%.

For `Cc1ccccc1C(C(=O)N1CCN(C(=O)c2ccc[nH]2)CC1)N(C)C` (stereo not given), the cytotoxicity at 10 µM was -7.98%. As for `O=C(O)c1ccc(CNC(=O)C2CCN(C(=O)C3CCC3)CC2)s1`, the cytotoxicity at 10 µM came out at 0.993%. Turning to `CCN(CC)c1nc(C)cc(C(=O)Nc2cccc(C(N)=O)c2)n1`, the cytotoxicity at 10 µM is 14.9%. Consider `CCOc1ccc(CN2CCc3nc4ccsc4c(=O)n3CC2)cc1`, for which the cytotoxicity at 10 µM is -6.74%. `O=S(=O)(Cc1ccccc1)c1nnc(N2CCCC2)s1`: the cytotoxicity at 10 µM is -6.27%. In the case of `CC(C)NC(=O)[C@H]1C[C@@H]2[C@@H](C1)OCCN2Cc1ccco1`, the cytotoxicity at 10 µM was 4.08%. The value for `CCc1ccccc1CNC(=O)CNCC(F)(F)F` was 10.6%; that for `COCCC(=O)Nc1ccnc(Oc2ccccc2)c1` was 7.85%.

For the compound `Cc1ccn(-c2ccc(N3CCCN(Cc4ccccc4)CC3)nn2)n1`, the cytotoxicity at 10 µM is 9.31%. Take `Nc1nccc(N[C@H]2CN(CC(=O)NC3CCCCC3)C[C@@H]2C2CC2)n1`: the cytotoxicity at 10 µM was -0.208%. Consider `Cn1ccnc1SCCNC(=O)c1c[nH]nc1C1CCCCC1`, for which the cytotoxicity at 10 µM was -4.68%. Take `COc1cc(CNC2CCCN(c3ncccn3)C2)cc2c1OCO2` (stereo not given): the cytotoxicity at 10 µM is 6.26%. As to `CC1CCN(C(=O)C(C)Oc2ccc3c(c2)OCO3)CC1` (stereo not given), the cytotoxicity at 10 µM was -1.9%.

Take `Cc1nn(C)c(C)c1CCC(=O)N(C)Cc1ccc2nsnc2c1`: the cytotoxicity at 10 µM is -1.62%.

Regarding `Cc1nc(C(C)(C)C)sc1C(=O)NCCn1cccn1`, the cytotoxicity at 10 µM was -3.17%.

Regarding `Cn1cc(C(C)(O)CNc2ccccn2)cn1` (stereo not given), the cytotoxicity at 10 µM is -43.6%. `Cc1noc([C@@H]2C[C@H]3CN(Cc4cc(C)on4)C[C@H]3O2)n1`: the cytotoxicity at 10 µM is -9.33%.

Consider `CN1[C@H](Cn2cncn2)C[C@@H]2CN(Cc3cccc(C#N)c3)CC[C@@H]21`, for which the cytotoxicity at 10 µM is -9.78%. With `Cc1cccc(NC(=O)CCC(=O)NCC(=O)c2ccccc2F)c1`, the cytotoxicity at 10 µM is -6.56%.

As for `CC(C)C[C@H](N)c1nnc(SCC(=O)Nc2ccc(Br)cc2)o1`, the cytotoxicity at 10 µM was -4.99%.

Regarding `CC(=O)N1N=C(c2cccs2)OC1C(=O)Nc1ccccc1` (stereo not given), the cytotoxicity at 10 µM was -5.58%. On to `CNC(=O)Cc1coc(-c2ccc(F)cc2)n1`, for which the cytotoxicity at 10 µM is -4.15%. The value for `Cc1nc(CNC(=O)Nc2cc(F)ccc2OC(F)F)no1` was 0.311%. As to `Cc1ccccc1N1CC2(CCN(S(=O)(=O)c3cccs3)C2)CC1=O` (stereo not given), the cytotoxicity at 10 µM was found to be 14.1%. As for `O=c1c2cc3c(cc2nnn1Cc1ccccc1)OCCO3`, the cytotoxicity at 10 µM amounted to 7.38%. As for `Cc1ccc(N2CCCC(NCc3ccccn3)C2)nn1` (stereo not given), the cytotoxicity at 10 µM was 0.301%. For the compound `Cc1cnn(CC(=O)N2CCCN(c3ncccc3C#N)CC2)c1`, the cytotoxicity at 10 µM is -4.37%. Turning to `COCCN(Cc1ccncc1)C(=O)C1COc2ccccc2C1` (stereo not given), the cytotoxicity at 10 µM was 6.77%. On to `COCCN1CCCc2sc(C(=O)NCC3CCCO3)nc21` (stereo not given), for which the cytotoxicity at 10 µM stood at 5.96%.

Take `O=C(Cc1c[nH]c(=O)[nH]c1=O)N1CCCCC1CCc1ccccc1` (stereo not given): the cytotoxicity at 10 µM was -9.05%. For `CCn1c(CN(C)Cc2cnc(C)s2)nc2cc(F)ccc21`, the cytotoxicity at 10 µM is -31.9%.

These data come from ChEMBL document CHEMBL4513216, “Probing the Open Global Health Chemical Diversity Library for Multistage-Active Starting Points for Next-Generation Antimalarials” (ACS Infect Dis, 2020).
